High-throughput results (PubChem)
KCNK3 block: human KCNK3 channel inhibition, primary screen; 340,000 tested, 0.84% active; CHO-KCNK3 thallium flux, FluxOR fluorescence; active compounds read low; B-score at 10 µM; O14649;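 active = B-score under library mean minus 4 SD, starting fluorescence ratio at most library mean plus 5 SD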;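 also: more negative B-score means stronger inhibition of thallium flux through KCNK3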
hERG rescue: hERG (human) protection from proarrhythmic block; Q12809; CHO-hERG, FluxOR thallium flux, dofetilide IC70 present; activation (rescue from dofetilide block), less the hit threshold, % at 10 µM; 310,000 tested, 0.51% active; AID 1511;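 active = activation above the mean of controls blocked by dofetilide plus 5 SD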;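 also: thallium influx through hERG after potassium depolarization seen as dye fluorescence rise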
Target sequence (Q12809 whole entry, looked up): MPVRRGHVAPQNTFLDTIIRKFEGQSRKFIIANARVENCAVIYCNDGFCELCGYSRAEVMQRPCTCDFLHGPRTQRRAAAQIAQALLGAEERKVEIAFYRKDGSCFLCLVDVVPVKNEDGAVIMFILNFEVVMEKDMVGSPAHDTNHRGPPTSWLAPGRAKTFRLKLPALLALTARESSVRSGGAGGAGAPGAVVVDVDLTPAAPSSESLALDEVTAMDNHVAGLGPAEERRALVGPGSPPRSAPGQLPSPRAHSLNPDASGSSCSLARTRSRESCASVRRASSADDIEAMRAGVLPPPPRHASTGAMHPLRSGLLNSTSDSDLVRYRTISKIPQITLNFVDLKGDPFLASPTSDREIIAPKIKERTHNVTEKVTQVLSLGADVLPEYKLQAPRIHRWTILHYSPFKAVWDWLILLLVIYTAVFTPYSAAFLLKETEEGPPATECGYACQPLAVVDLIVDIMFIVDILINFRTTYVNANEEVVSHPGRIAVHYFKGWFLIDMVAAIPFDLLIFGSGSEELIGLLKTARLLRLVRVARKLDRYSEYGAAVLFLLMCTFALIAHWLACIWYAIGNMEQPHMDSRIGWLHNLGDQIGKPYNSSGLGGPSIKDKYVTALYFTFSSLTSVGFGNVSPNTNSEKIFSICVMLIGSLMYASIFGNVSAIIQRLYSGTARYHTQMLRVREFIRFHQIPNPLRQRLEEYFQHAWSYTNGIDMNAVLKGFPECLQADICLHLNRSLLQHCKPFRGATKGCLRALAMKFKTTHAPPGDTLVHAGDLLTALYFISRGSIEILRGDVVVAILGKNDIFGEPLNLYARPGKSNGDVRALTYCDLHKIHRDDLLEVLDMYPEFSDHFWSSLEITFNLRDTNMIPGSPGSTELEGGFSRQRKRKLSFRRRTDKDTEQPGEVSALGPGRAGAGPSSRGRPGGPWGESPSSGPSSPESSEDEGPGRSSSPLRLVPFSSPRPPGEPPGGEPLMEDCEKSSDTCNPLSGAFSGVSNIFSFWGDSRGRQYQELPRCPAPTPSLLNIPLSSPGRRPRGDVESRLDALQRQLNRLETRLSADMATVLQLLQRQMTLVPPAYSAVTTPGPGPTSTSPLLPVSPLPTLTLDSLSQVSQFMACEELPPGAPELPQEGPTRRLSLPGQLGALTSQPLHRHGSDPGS
KCNQ1 pot: human KCNQ1 channel potentiation or activation. P51787. CHO-K1 KCNQ1, thallium flux FluxOR fluorescence; active compounds read high. B-score at 10 µM. 310,000 tested, 0.35% active. AID 2648;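 active = fluorescence ratio B-score, a plate-corrected score, at least three library SD, with initial intensity B-score within 5 SD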
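Material: CHO-K1 cells stably expressing KCNQ1. Medium: assay buffer for compound exposure, DMSO matched across wells. Reagent: K+/Tl+ depolarizing stimulus. Compound dosing: single-concentration screen. Times: 37 °C overnight plating, 90-min dark dye load, 20-min compound pretreatment. Technique: FluxOR Tl+ flux fluorescence.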
KCNK9 block: human KCNK9 channel inhibition; 310,000 tested, 1.2% active; HEK293 KCNK9, FluxOR thallium flux fluorescence; active compounds read low; B-score at 10 µM; Q9NPC2; AID 488922;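 active = ratio B-score over 3 SD below the library mean, with starting fluorescence within 5 SD of its mean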;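 also: negative B-score means less thallium flux so channel inhibition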
Kir21 block: blocks the mouse Kir2.1 inward-rectifier potassium channel; B-score at 10 µM; HEK293-Kir2.1, FluxOR thallium flux fluorescence; active compounds read low; P35561; 310,000 tested, 0.85% active;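 active = fluorescence ratio B-score at or below minus 3 SD of library scores, with starting-brightness B-score within 2 SD, cut at about -4.2 in these data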;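 also: channel flux triggered by added potassium and thallium sulfate stimulus; B-score of peak minus minimum fluorescence over baseline after thallium stimulus; more negative B-score means stronger Kir2.1 block with less thallium influx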
KCNQ1 inh: blocks the human KCNQ1 potassium channel; CHO-K1 KCNQ1, FluxOR thallium flux fluorescence; active compounds read high; B-score at 10 µM; P51787; 310,000 tested, 1.3% active;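 active = compounds whose thallium flux B-score, printed positive for inhibition, exceeds three library SD while starting fluorescence stays within three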;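 also: channel opened by potassium depolarization with thallium stimulus after 20 min compound exposure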
* = called active by the depositor; i = inactive; . = no result given. Sampled rows, rich in hits. Any-hit rate of the full collection: about 3.7%.

SMILES | KCNK3 block | hERG rescue | KCNQ1 pot | KCNK9 block | Kir21 block | KCNQ1 inh
CN(Cc1cccc(F)c1)C(=O)c1ccc(S(=O)(=O)N2CCOCC2)cc1 | i | . | . | . | . | .
Cc1c(Cc2ccc3c(c2)OCO3)sc(NC(=O)C(C)(C)C)c1C#N | i | -5 | i | -7.6* | 0.94 | i
O=S(c1ccccc1)c1ccccc1 | i | . | . | . | . | .
COc1cc(/C=C2/C(=O)N(c3ccc(Br)cc3)N=C2C)cc(OC)c1OC | i | -8 | i | i | -0.1 | 8*
S=c1[nH]nc(Cc2ccc(Br)cc2)n1/N=C/c1ccc(Cl)cc1 | i | 16* | i | i | 0.19 | i
CCC1CCCCN1C(=S)NC(=O)c1cccs1 (stereo not drawn) | i | 5.3* | 8* | i | -1.3 | i
CCOc1cccc(-c2nc3c(s2)CCc2onc(-c4cccc([N+](=O)[O-])c4)c2-3)c1 | i | -3 | i | i | 0.02 | i
Cc1c(C)n(C)c2ccc(C(=O)NCCCN3CCN(c4ccc(F)cc4)CC3)cc12 | i | -16 | i | i | -4.2* | i
CCCS(=O)(=O)N1CCN(Cc2ccc3c(c2)c2ccccc2n3CC)CC1 | i | -9 | i | i | -5.9* | i
COc1ccc(CCNC(=O)COc2cc(O)c3c(c2)OC(C)(C)CC3=O)cc1OC | i | -9 | i | i | 0.95 | i
COc1ccc(NC(=O)c2ccc3ccccc3n2)cc1S(=O)(=O)Nc1ccccc1Cl | i | -11 | i | i | 0.45 | i
CCN(CC1COc2ccccc2O1)C(=O)c1ccc(Cl)c(S(=O)(=O)N2CC(C)OC(C)C2)c1 (stereo not drawn) | i | -15 | i | i | 0.66 | i
CC(NC(=O)C1CCCC1)c1ccc(Br)cc1 (stereo not drawn) | i | 5.5* | i | i | 2.4 | i
CC12CCC(C(=O)N(CSC(=S)N/N=C\c3ccccc3Cl)C1=O)C2(C)C (stereo not drawn) | i | -6 | 35* | i | -0.14 | i
COc1ccc2[nH]c(=O)c(CN(Cc3cccnc3)Cc3nnnn3CC3CCCO3)cc2c1 (stereo not drawn) | i | -3 | i | i | -0.44 | i
COc1cccc2sc(Nc3nc(-c4ccccn4)cs3)nc12 | i | 24* | 33* | -6.9* | -0.65 | i
CCN(C(=O)CSc1nnc(-c2cccs2)o1)C1CCS(=O)(=O)C1 (stereo not drawn) | i | -11 | i | i | 2.1 | i
COc1cc(CNCCc2ccccc2)cc(Br)c1OCC(=O)Nc1ccccc1C | i | -32 | i | i | -11* | 9*
CC(C)Cn1c(=O)c(C(=O)Nc2cnccn2)c(O)c2ccccc21 | i | -9 | i | i | -2.9 | i
O=C(c1ccccc1SCc1ccccc1)N1CCCCCC1 | i | -14 | i | i | -4.5* | i
CCOC(=O)c1ccc(/C=C2/C=C(c3ccccc3)N(c3ccc(Cl)c(C(=O)O)c3)C2=O)cc1 | i | -24 | i | i | -6.6 | 11*
COC(=O)c1ccccc1NC(=O)c1ccc(COc2ccccc2)o1 | -10* | . | . | . | . | .
COC(=O)c1cc(C(=O)Nc2ccc(S(N)(=O)=O)cc2)cc([N+](=O)[O-])c1 | i | -5 | i | i | -0.02 | i
Fc1ccccc1N1CCN(c2nc(-c3cccs3)nc3ccccc23)CC1 | i | -16 | i | -7.6* | 2.2 | i
Cc1csc(SC(C)C(=O)NCC2CCCCC2)n1 (stereo not drawn) | i | -2 | i | i | -2.1 | i
SMILES | KCNK3 block | hERG rescue | KCNQ1 pot | KCNK9 block | Kir21 block | KCNQ1 inh
COc1cc(OC)cc(C(=O)NC(=S)NNC(=O)[C@H]2C[C@@H]2c2ccccc2)c1 | i | -18 | 15* | i | 0.93 | i
O=[N+]([O-])c1cc(C(F)(F)F)ccc1N1CCCNCC1 | i | 7.9* | i | i | -0.58 | i
CC1=CC(=C(C#N)c2nc3ccccc3s2)C=C(C)N1Cc1ccco1 | -13* | -7 | i | i | -0.11 | i
Cc1cccc2sc(N(CCCN(C)C)C(=O)c3ccc(Cl)s3)nc12 | i | -20 | i | i | -5.4* | i
O=C(O)CSc1cc(C(F)(F)F)nc(-c2ccccn2)n1 | i | 39* | i | i | 0.63 | i
Cc1ccc(S(=O)(=O)NC(=NCc2ccccc2)c2ccc(F)cc2)cc1 | i | -3 | i | i | -2.3 | i
O=C(Nc1cc(C(F)(F)F)ccc1Cl)C(Sc1nnc(-c2cccs2)o1)c1ccccc1 (stereo not drawn) | i | -13 | i | i | -1.9 | 6*
CSc1cccc(NC(=O)CN2C(=O)c3ccccc3S2(=O)=O)c1 | i | 6.5* | 21* | i | 0.94 | i
Cc1cc(C)cc(NC(=S)N2CCN(c3ncc(C(F)(F)F)cc3Cl)CC2)c1 | i | -8 | i | i | -0.31 | i
CCOC(=S)NC(=O)c1sc2ccccc2c1Cl | i | 22* | 96* | i | 3.8 | i
FC(F)(F)c1ccc(Cl)c(-n2c(Cc3cccs3)n[nH]c2=S)c1 | i | -17 | i | i | -2.5 | i
NCC(c1ccccc1)(c1ccccc1)c1ccccc1 | i | -11 | i | i | -4.8* | i
CN1CCN(CCCN2c3ccccc3Sc3ccc(C(F)(F)F)cc32)CC1 | i | -23 | i | i | -4.4* | 6*
O=C(CCSc1nc(-c2ccco2)cc(C(F)(F)F)n1)N1CCN(c2ccccn2)CC1 | i | -8 | i | i | 1.5 | i
CCCCN(CCCC)S(=O)(=O)c1ccc2oc(C(=O)N3CCOCC3)c(C)c2c1 | i | -10 | i | i | -4.8* | i
CC(C)(C)c1ccc(OCCC(=O)Nc2ccc(N3CCOCC3)cc2N2CCOCC2)cc1 | i | -8 | i | i | 1.4 | i
O=C(COC(=O)c1cc(S(=O)(=O)N2CCOCC2)ccc1F)Nc1cc([N+](=O)[O-])ccc1F | i | . | . | . | . | .
Cc1cc(=O)[nH]c(Nc2ccc(N(C)C)cc2)n1 | i | -8 | i | i | 1.5 | i
N#Cc1c(NC(=O)/C=C/C(=O)O)sc2c1CCN(Cc1ccccc1)C2 | i | -12 | i | i | -3.2 | 6*
CCOc1ccccc1NC(=O)CSc1nc2c(c(=O)n1C)SC(C)C2 (stereo not drawn) | i | -3 | i | i | -5.5* | i
O=C(CSc1ccc(Cl)cc1)N1CCN(c2ccc([N+](=O)[O-])cc2Cl)CC1 | i | -9 | i | i | -0.67 | i
COc1ccc(C(=O)Nc2ccnn2C2CCN(C3CCC3)CC2)cc1 | i | -6 | i | i | -0.9 | i
Cc1nnc(-c2ccccc2)nc1N(C)C | i | -9 | i | i | -2.3 | i
CCNc1ccc(Br)cc(C(=O)/C=C/c2c(Cl)cccc2Cl)c1=O | -9* | -23 | i | i | -2.5 | 6*
